{
  "source": "ChEMBL document CHEMBL1137629",
  "about": "“Antiproliferative effect of dihydroxyacetone on Trypanosoma brucei bloodstream forms: cell cycle progression, subcellular alterations, and cell death” (Antimicrob Agents Chemother, 2007)",
  "key": {"Trypanosoma brucei [1]": {"tested_on": "Trypanosoma brucei", "assay": "Effect on morphological changes in Trypanosoma brucei bloodstream form assessed as appearance of multiple folds in mitochondrion membrane at 3 mM after 24 hrs by transmission electron microscopy", "assay_type": "functional, organism-based", "procedure,_shortened": "(§1)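 Parasites exposed 24 h to 3 mM DHA. 10⁸ cells fixed 1 h at 4°C in 2% glutaraldehyde in 0.2 M sodium cacodylate with 0.12 M sucrose, held overnight in buffer, postfixed in 1.5% osmium tetroxide and stained with 0.5% uranyl acetate. Dehydrated in ethanol, cleared in propylene oxide, embedded in Agar 100. Sections stained with 5% uranyl acetate and 0.4% lead citrate for TEM. Rapamycin (5 μM) served as the autophagy positive control.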"}, "Trypanosoma brucei [2]": {"tested_on": "Trypanosoma brucei", "assay": "Trypanocidal activity against Trypanosoma brucei bloodstream form assessed as cell death at 1 mM after 40 mins by spectrophotometry", "assay_type": "functional, organism-based"}, "Trypanosoma brucei [3]": {"tested_on": "Trypanosoma brucei", "assay": "Trypanocidal activity against Trypanosoma brucei bloodstream form assessed as decrease in cell density after 24 hrs by spectrophotometry", "assay_type": "functional, organism-based", "procedure,_shortened": "(§2)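 Proliferation measured in complete medium (33 mM glucose, 15% serum) with a range of DHA concentrations. Cell density followed over 24 h. Triplicate, SD.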"}, "Trypanosoma brucei [4]": {"tested_on": "Trypanosoma brucei", "assay": "Trypanocidal activity against Trypanosoma brucei bloodstream form at 4 mM up to 24 hrs by spectrophotometry", "assay_type": "functional", "procedure,_shortened": "as §2"}, "Trypanosoma brucei [5]": {"tested_on": "Trypanosoma brucei", "assay": "Effect on morphological changes in Trypanosoma brucei bloodstream form assessed as increase in autophagic vaculoe structures at 3 mM after 24 hrs by transmission electron microscopy", "assay_type": "functional, organism-based", "procedure,_shortened": "as §1"}, "Trypanosoma brucei [6]": {"tested_on": "Trypanosoma brucei", "assay": "Effect on morphological changes in Trypanosoma brucei bloodstream form assessed as change in cell nucleus at 3 mM after 24 hrs by transmission electron microscopy", "assay_type": "functional, organism-based", "procedure,_shortened": "as §1"}, "Trypanosoma brucei [7]": {"tested_on": "Trypanosoma brucei", "assay": "Effect on morphological changes in Trypanosoma brucei bloodstream form assessed as disorder of mitochondrion structure at 3 mM after 24 hrs by transmission electron microscopy", "assay_type": "functional, organism-based", "procedure,_shortened": "as §1"}, "Trypanosoma brucei [8]": {"tested_on": "Trypanosoma brucei", "assay": "Effect on cell cycle of Trypanosoma brucei bloodstream form assessed as induction of necrosis at 5 uM after 24 hrs using propidium iodide staining by FACS analysis", "assay_type": "functional"}, "Trypanosoma brucei [9]": {"tested_on": "Trypanosoma brucei", "assay": "Effect on cell cycle of Trypanosoma brucei bloodstream form assessed as DNA content at 2 mM after 24 hrs using propidium iodide staining by FACS analysis", "assay_type": "functional", "procedure,_shortened": "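T. brucei bloodstream forms (MITat 1.2, strain EATRO 427), axenic culture at 37°C, 5% CO₂. Treated 24 h. At least 5 × 10⁵ cells washed in PBS, lysed hypotonically 30 min at room temperature in 10 mM phosphate buffer pH 7.4 with 6 μM digitonin. Nuclei stained with propidium iodide (10 μg/ml final) and analysed by flow cytometry for G₁/S/G₂ distribution and degraded DNA.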"}, "Trypanosoma brucei [10]": {"tested_on": "Trypanosoma brucei", "assay": "Induction of apoptosis-like programmed cell death in Trypanosoma brucei bloodstream form assessed as phosphatidylserine exposure in outer leaflet of plasma membrane at 1 mM after 24 hrs by V-Fluos staining staining", "assay_type": "functional", "procedure,_shortened": "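After 24 h DHA exposure of axenic bloodstream-form T. brucei MITat 1.2 (EATRO 427; 37°C, 5% CO₂), cells were washed in HEPES buffer (10 mM, pH 7.4, 140 mM NaCl, 5 mM CaCl₂). They were then stained with annexin V-Fluos for 15 min at 4°C and analysed by flow cytometry.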"}, "Trypanosoma brucei [11]": {"tested_on": "Trypanosoma brucei", "assay": "Induction of apoptosis-like programmed cell death in Trypanosoma brucei bloodstream form assessed as increase in intracellular reactive oxygen species production at 1 mM after 24 hrs by FACS analysis", "assay_type": "functional", "procedure,_shortened": "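Bloodstream-form T. brucei MITat 1.2 (VSG 221, strain EATRO 427) were grown axenically at 37°C, 5% CO₂ and exposed to DHA for 24 h. Control and treated cells were then loaded with 10 μM dichlorofluorescein diacetate for 1 h at 37°C. Intracellular fluorescence intensity was read by flow cytometry.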"}},
  "note": "Activity calls are given as the source filed them. No cut-off for these calls is given here.",
  "data": [
    {"smiles": "O=C(CO)CO", "note": "[DIHYDROXYACETONE]", "values": [
      {"measurement": "Activity", "setting": "Trypanosoma brucei [1]", "value": "Active"},
      {"measurement": "Activity", "setting": "Trypanosoma brucei [2]", "value": "Active"},
      {"measurement": "Activity", "setting": "Trypanosoma brucei [3]", "value": "Dose-dependent effect"},
      {"measurement": "Activity", "setting": "Trypanosoma brucei [4]", "value": 100, "unit": "%"},
      {"measurement": "Activity", "setting": "Trypanosoma brucei [5]", "value": "Active"},
      {"measurement": "Activity", "setting": "Trypanosoma brucei [6]", "value": "inactive"},
      {"measurement": "Activity", "setting": "Trypanosoma brucei [7]", "value": "Active"},
      {"measurement": "Activity", "setting": "Trypanosoma brucei [8]", "value": 4.5, "unit": "%"},
      {"measurement": "Activity", "setting": "Trypanosoma brucei [9]", "value": 9, "unit": "%"},
      {"measurement": "Activity", "setting": "Trypanosoma brucei [10]", "value": 6.3, "unit": "%"},
      {"measurement": "Activity", "setting": "Trypanosoma brucei [11]", "value": 5.9, "unit": "%"}
    ]}
  ]
}
